Source: PubChem (several laboratories)
In the library only some 11% were active in any assay of this set; here they are far more common.
S1P3 agonist: agonists of human S1P3 receptor; AID 373; 60,000 tested, 0.1% active; activation, % at 4.5 µM; S1P3 NFAT-BLA reporter cells, agonism, FRET ratio; relative to 1 µM S1P, basal subtracted;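 active means activation above the screen-wide mean plus 3 SD, cut at about 4.5% in these data, passing the limit was not always enough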
Target sequence (Q99500 whole entry, looked up): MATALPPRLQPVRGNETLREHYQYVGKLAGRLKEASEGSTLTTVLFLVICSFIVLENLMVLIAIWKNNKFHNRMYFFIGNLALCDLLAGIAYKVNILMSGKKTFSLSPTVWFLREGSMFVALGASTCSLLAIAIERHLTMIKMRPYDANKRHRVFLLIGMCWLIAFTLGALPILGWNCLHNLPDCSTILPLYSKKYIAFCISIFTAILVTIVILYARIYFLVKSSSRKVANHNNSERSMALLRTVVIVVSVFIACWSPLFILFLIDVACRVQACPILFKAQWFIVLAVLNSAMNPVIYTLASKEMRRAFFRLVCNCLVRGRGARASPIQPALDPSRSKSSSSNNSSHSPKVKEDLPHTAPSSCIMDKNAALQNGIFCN
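Benchmarks: high control 1 µM S1P / System: stable CHO line with human S1P3, Gα16, NFAT-BLA reporter / Dosing: single compound concentration, 4.5 µM final / Timing: 4 h compound at 37 °C, 2 h substrate at RT / Measured by: FRET β-lactamase substrate fluorescence, excitation 405 nm, 460/535 nm emission ratio, background-subtracted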
M1 agonist: activates the M1 muscarinic receptor. B-score at 10 µM. CHO-M1 cells, Fluo-4 calcium fluorescence, agonist mode; hits give high values. 64,000 tested, 3% active. AID 626;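 active means fluorescence rise, raw or as B-score row- and column-corrected plate score, outside the 99.7% band of its plate's samples, either direction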
M1 antagonist: blocks the rat M1 muscarinic receptor response to acetylcholine. P08482. CHO-M1 cells, Fluo-4 calcium, ACh EC80 antagonist mode; hits give low values. B-score at 10 µM. 64,000 tested, 3.4% active. AID 628;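 active means calcium fluorescence response, raw or row-and-column corrected B-score, differing from the plate sample mean either way at a set confidence level, mostly lower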
S1P1 ag pot: agonists and agonism potentiators of human S1P1 receptor. P21453. AID 449. S1P1 CRE-bla cells, forskolin, beta-lactamase FRET, potentiator mode; S1P1 agonist co-added at EC20, 2 nM; 100% = saturating reference agonist, 0% = basal. 56,000 tested, 0.57% active. activation, % at 9.5 µM;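 active means activation above a cutoff set at the mean activation of all tested compounds plus 3 SD, cut at about 54% in these data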;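 further: forskolin at 4 µM as EC80 and the EC20 agonist is SEW2871; 100% = SEW2871 at its EC100 plus forskolin at EC80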
D1 allo mod: allosterically modulates the human D1 dopamine receptor; B-score at 10 µM; HEK293 D1, CRE-luciferase, dopamine EC30 potentiation; actives deviate in either direction; 58,000 tested, 5.9% active;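 active means luminescence count or its row- and column-corrected plate score outside the 99.7% band of the plate's sample wells, on either side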
D1 PAM confirm: D1 receptor (human) allosteric modulation, confirmed. shares compounds with D1 allo mod. HEK293 D1 CRE-luciferase, dopamine EC30 potentiation; hits give high values. luminescence at 10 µM. 2,200 tested, 88% active. AID 642;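 active means luminescence in either of two replicates above the same-plate mean plus 3 SD of the low-dose dopamine control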
D1 ag no DA: activates D1 CRE-luciferase signal without dopamine present. 1,900 tested, 0.8% active. HEK293 D1 CRE-luciferase, luminescence, no dopamine; hits give high values. shares compounds with D1 allo mod. luminescence at 10 µM; in the data active means luminescence above about 3900
Isoprot counter: isoproterenol response counter-screen activity for D1 modulators. shares compounds with D1 allo mod. HEK293 D1 CRE-luciferase, isoproterenol EC30 counter-screen; hits give high values. luminescence at 10 µM. 2,200 tested, 63% active. AID 647;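 active means luminescence in either replicate above plate mean of wells with a partly effective reference agonist dose plus 3 SD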;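 further: isoproterenol raises cAMP through native beta-adrenoceptor Gs so signal bypasses D1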
Numbers without * were called inactive.

How did COc1cccc(OC)c1C(=O)Nc1cc(Cl)ccc1N1CCOCC1 do in these assays?
S1P3 agonist: -0.6; M1 agonist: 0.0787; M1 antagonist: 0.0473; S1P1 ag pot: 11.9; D1 allo mod: -0.0172

How did N#Cc1nc(-c2ccco2)oc1NCc1ccc(F)cc1 do in these assays?
S1P3 agonist: 0.0; M1 agonist: -0.00443; M1 antagonist: -0.341; S1P1 ag pot: -5.3; D1 allo mod: 6.57*; D1 PAM confirm: 12560*; D1 ag no DA: 1876; Isoprot counter: 3668*

What do the screens show for `COc1ccc(-c2nnc(SCC(=O)N(Cc3ccccc3)C(C)(C)C)o2)cc1OC`?
S1P3 agonist: -0.6; M1 agonist: -0.587; M1 antagonist: 0.0812; S1P1 ag pot: 8.3; D1 allo mod: 0.339

What do the screens show for `CCOC(=O)c1ccc(NC(=O)C2CCCO2)cc1` (centres undefined)?
S1P3 agonist: 0.4; M1 agonist: 0.504; M1 antagonist: 0.28; S1P1 ag pot: -13.2; D1 allo mod: 23*; D1 PAM confirm: 6456; D1 ag no DA: 1748; Isoprot counter: 2860

How did CCNc1nc(N)nc(Oc2ccc(OCCOc3ccccc3)nn2)n1 do in these assays?
S1P3 agonist: -0.1; M1 agonist: -0.0635; M1 antagonist: 1.36; S1P1 ag pot: -39.3; D1 allo mod: 1.04

Results for COc1ccc(N(CC(=O)NC(C)(C)C)S(=O)(=O)c2ccccc2)cc1OC ?
S1P3 agonist: 0.0; M1 agonist: -0.669; M1 antagonist: 0.399; S1P1 ag pot: -8.7; D1 allo mod: -0.201

What do the screens show for `COc1ccc(CNc2oc(-c3ccccc3)nc2C#N)cc1`?
S1P3 agonist: 0.4; M1 agonist: -1.69; M1 antagonist: 0.835; S1P1 ag pot: -4.5; D1 allo mod: 10.4*; D1 PAM confirm: 18596*; D1 ag no DA: 1724; Isoprot counter: 5400*

How did CC(C)(C)Sc1nc(O)cc(=O)[nH]1 do in these assays?
S1P3 agonist: 0.0; M1 agonist: -0.466; M1 antagonist: -0.226; S1P1 ag pot: -14.8; D1 allo mod: 2.1*; D1 PAM confirm: 5460; D1 ag no DA: 1436; Isoprot counter: 2212

What do the screens show for `COc1ccc(-c2cc(C(F)(F)F)n3nc(C)cc3n2)cc1`?
S1P3 agonist: 0.8; M1 agonist: -0.0152; M1 antagonist: 0.107; S1P1 ag pot: -17.0; D1 allo mod: 12.1*; D1 PAM confirm: 9368*; D1 ag no DA: 1632; Isoprot counter: 3348*

Results for Cc1ccc(CNC(=O)c2ccccc2NC(=O)CSc2nnnn2C)cc1 ?
S1P3 agonist: -0.4; M1 agonist: -0.372; M1 antagonist: -0.682; S1P1 ag pot: 16.5; D1 allo mod: 0.152

How did CCn1c(=O)cc(SCC(=O)N2CCCCC2)c2ccccc21 do in these assays?
M1 agonist: 0.376; M1 antagonist: -0.27

How did O=C1C2C3C=CC(O3)C2C(=O)N1CC(O)c1ccccc1 (centres undefined) do in these assays?
S1P3 agonist: -0.7; S1P1 ag pot: -7.6; D1 allo mod: -0.22

Results for CCCCN1c2cc(C)c(O)cc2C(C(=O)OCC)C1C (centres undefined) ?
S1P3 agonist: -1.1; M1 agonist: 0.54; M1 antagonist: -0.0403; S1P1 ag pot: 23.8; D1 allo mod: 0.536

What do the screens show for `CCOc1ccc(-n2c(SC(C)C)nc3c(c2=O)SCC3)cc1`?
M1 agonist: -0.0255; M1 antagonist: 0; D1 allo mod: 13.6*; D1 PAM confirm: 19936*; D1 ag no DA: 1704; Isoprot counter: 4596*

Results for Cc1noc(C)c1CSc1ncnc2sc(C)c(C)c12 ?
S1P3 agonist: -1.0; M1 agonist: 0.677; M1 antagonist: -0.129; S1P1 ag pot: -45.3; D1 allo mod: 5.23*; D1 PAM confirm: 10232*; D1 ag no DA: 1588; Isoprot counter: 3508*

Results for Cc1ccccc1NC(=O)CN(C)S(=O)(=O)c1cccc2cccnc12 ?
S1P3 agonist: 1.2; M1 agonist: -0.388; M1 antagonist: 0.482; S1P1 ag pot: 1.5

What do the screens show for `CC(=O)c1cccc(NC2c3ncccc3C(=O)N2Cc2ccco2)c1` (centres undefined)?
S1P3 agonist: -0.4; M1 agonist: 1.06; M1 antagonist: 1.08; S1P1 ag pot: -8.3; D1 allo mod: 19.5*; D1 PAM confirm: 19736*; Isoprot counter: 4728*

What do the screens show for `c1ccc(Nc2cc(-c3ccccc3)nc3ncnn23)cc1`?
S1P3 agonist: 0.1; M1 agonist: -0.316; M1 antagonist: 0.0255; S1P1 ag pot: -57.6; D1 allo mod: 7.92*; D1 PAM confirm: 15552*; D1 ag no DA: 1552; Isoprot counter: 4008*

What do the screens show for `CCCn1c(=O)c(C(=O)NCc2ccncc2)c(O)c2ccccc21`?
S1P3 agonist: -0.5; M1 agonist: -0.357; M1 antagonist: 0.00385; S1P1 ag pot: -41.4; D1 allo mod: 5.2*; D1 PAM confirm: 6720*; D1 ag no DA: 1628; Isoprot counter: 2880

What do the screens show for `CCOc1ccc(C2CC(c3ccccc3)Nc3nc(N)nn32)cc1` (centres undefined)?
S1P3 agonist: -2.3; M1 agonist: -0.036; M1 antagonist: 0.453; S1P1 ag pot: -5.3

How did O=c1cc(CN2CCN(c3ccccc3)CC2)c2c(ccc3ccccc32)o1 do in these assays?
S1P3 agonist: -1.4; M1 agonist: -0.724; M1 antagonist: -1.06; S1P1 ag pot: -10.1; D1 allo mod: 0.627

How did CNc1nc(NC)nc(-n2c(C(F)(F)F)nc3ccccc32)n1 do in these assays?
S1P3 agonist: -0.6; M1 agonist: 1.27; M1 antagonist: 0.104; D1 allo mod: 8.02*; D1 PAM confirm: 18112*; D1 ag no DA: 1496; Isoprot counter: 3740*

How did O=C(NC1CC2CCC1C2)C1COc2ccccc2O1 (centres undefined) do in these assays?
S1P3 agonist: -0.6; M1 agonist: 0.765; M1 antagonist: -0.0694; S1P1 ag pot: -5.5; D1 allo mod: 2.46

How did Cc1cc(NC(=O)c2sccc2C)n(-c2cccc(Cl)c2)n1 do in these assays?
S1P3 agonist: -0.3; M1 agonist: 0.418; M1 antagonist: 0.35; S1P1 ag pot: -27.6; D1 allo mod: 4.87*; D1 PAM confirm: 12892*; D1 ag no DA: 1740; Isoprot counter: 3424*

What do the screens show for `CCOC(=O)c1cnc(-n2nc(C)cc2C)nc1Nc1ccc(N(C)C)cc1`?
S1P3 agonist: -0.6; M1 agonist: 1.37; M1 antagonist: -1.2; S1P1 ag pot: 1.0; D1 allo mod: 12.4*; D1 PAM confirm: 12468*; D1 ag no DA: 1584; Isoprot counter: 3496*

What do the screens show for `COC(=O)C(CC(C)C)Oc1ccc2c(C)cc(=O)oc2c1` (centres undefined)?
M1 agonist: -0.53; M1 antagonist: 0.365; D1 allo mod: -1.09
